Molecules are shown by their SMILES. pEC50, pKi: −log10 of the molar value. Activity calls are given as the source filed them. The calls are words filed in the database; no cut-off is given here.

In assay [1] the target is T1, Mu-type opioid receptor (Homo sapiens, UniProt P35372). As to the kind of experiment: Displacement of [125I]IOXY from human recombinant mu opioid receptor expressed in CHO cells. In kind it is cell-based.
Assay [2] concerns the target Delta-type opioid receptor (Homo sapiens, UniProt P41143). The experiment in a line: Displacement of [125I]IOXY from human recombinant delta opioid receptor expressed in CHO cells. It is filed as cell-based.
The target of assay [3] is T2, Kappa-type opioid receptor (Homo sapiens, UniProt P41145). As to the kind of experiment: Displacement of [125I]IOXY from human recombinant kappa opioid receptor expressed in CHO cells. In kind it is cell-based.
The species entered for assay [4] is Homo sapiens. The experiment in a line: Selectivity for human recombinant kappa opioid receptor over human recombinant mu opioid receptor.
For assay [5], the species on record is Homo sapiens. The experiment in a line: Selectivity for human recombinant kappa opioid receptor over human recombinant delta opioid receptor.
Assay [6] concerns the target T1, Mu-type opioid receptor. The experiment in a line: Agonist activity at human recombinant mu opioid receptor expressed in CHO cells by [35S]GTP-gamma-S binding assay. In kind it is functional, cell-based.
In assay [7] the target is T1, Mu-type opioid receptor. The experiment in a line: Agonist activity at human recombinant mu opioid receptor expressed in CHO cells by [35S]GTP-gamma-S binding assay relative to DAMGO. It is filed as functional, cell-based.
Assay [8] addresses T2, Kappa-type opioid receptor. The experiment in a line: Agonist activity at human recombinant kappa opioid receptor expressed in CHO cells by [35S]GTP-gamma-S binding assay. It is filed as functional, cell-based.
Assay [9] addresses T2, Kappa-type opioid receptor. The experiment in a line: Agonist activity at human recombinant kappa opioid receptor expressed in CHO cells by [35S]GTPgammaS binding assay relative to (-)-U50,488. In kind it is functional, cell-based.
Assay [10] addresses T1, Mu-type opioid receptor. The experiment in a line: Agonist activity at human mu opioid receptor expressed in CHO cells assessed as increase in ERK phosphorylation after 10 mins. It is filed as functional, cell-based. The procedure, abridged:
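CHO cells stably expressing human MOR1 (~800 fmol/mg membrane protein), serum-starved 30 min at 37°C, then treated 10 min, with naloxone present where indicated. Lysates were run on SDS-PAGE and immunoblotted for total ERK1/2, then stripped and reprobed for phospho-ERK (Tyr204), with HRP chemiluminescence detection. Densitometry; at least three experiments in triplicate.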

Assay [11] has as its target T1, Mu-type opioid receptor. As to the kind of experiment: Agonist activity at mu opioid receptor expressed in HEK293 cells assessed as induction of beta-arrestin-2-GFP plasma membrane translocation at 10 uM after 10 mins. In kind it is functional, cell-based. A digest of the protocol:
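HEK-293 cells stably expressing MOR (~1000 fmol/mg membrane protein), or transiently expressing MOR1, were transiently transfected with βarr2-GFP (2 μg), with or without GRK2 (1.5 μg). After 24–36 h at 37°C and 30 min serum starvation, basal images were taken. Drug was then applied at 10 μM for 10 min, with confocal imaging each minute; cells shown at 5 min. At least 3 independent experiments.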

T1 sequence (P35372 whole entry): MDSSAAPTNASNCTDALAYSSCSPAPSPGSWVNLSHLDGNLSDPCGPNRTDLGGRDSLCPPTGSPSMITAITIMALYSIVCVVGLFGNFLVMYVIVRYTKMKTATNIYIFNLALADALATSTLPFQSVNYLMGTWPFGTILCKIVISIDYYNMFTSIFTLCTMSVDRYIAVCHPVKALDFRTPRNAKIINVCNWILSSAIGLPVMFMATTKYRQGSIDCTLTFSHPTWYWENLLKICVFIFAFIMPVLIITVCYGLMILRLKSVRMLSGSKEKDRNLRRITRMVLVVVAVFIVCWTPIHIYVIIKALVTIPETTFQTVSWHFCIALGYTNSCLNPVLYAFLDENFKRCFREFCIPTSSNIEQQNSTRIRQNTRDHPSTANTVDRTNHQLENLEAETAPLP
T2 sequence (P41145 whole entry): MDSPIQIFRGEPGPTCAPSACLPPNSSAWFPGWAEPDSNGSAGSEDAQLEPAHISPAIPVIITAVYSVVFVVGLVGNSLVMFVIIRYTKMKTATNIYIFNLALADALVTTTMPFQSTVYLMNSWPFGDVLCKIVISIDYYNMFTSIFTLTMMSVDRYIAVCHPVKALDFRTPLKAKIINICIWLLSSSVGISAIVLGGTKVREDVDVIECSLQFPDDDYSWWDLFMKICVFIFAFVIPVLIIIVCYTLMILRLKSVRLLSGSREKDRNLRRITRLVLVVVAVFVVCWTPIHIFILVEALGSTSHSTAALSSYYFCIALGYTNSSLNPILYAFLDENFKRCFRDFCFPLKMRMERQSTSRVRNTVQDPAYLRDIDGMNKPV
Sequence of Delta-type opioid receptor (P41143 whole entry): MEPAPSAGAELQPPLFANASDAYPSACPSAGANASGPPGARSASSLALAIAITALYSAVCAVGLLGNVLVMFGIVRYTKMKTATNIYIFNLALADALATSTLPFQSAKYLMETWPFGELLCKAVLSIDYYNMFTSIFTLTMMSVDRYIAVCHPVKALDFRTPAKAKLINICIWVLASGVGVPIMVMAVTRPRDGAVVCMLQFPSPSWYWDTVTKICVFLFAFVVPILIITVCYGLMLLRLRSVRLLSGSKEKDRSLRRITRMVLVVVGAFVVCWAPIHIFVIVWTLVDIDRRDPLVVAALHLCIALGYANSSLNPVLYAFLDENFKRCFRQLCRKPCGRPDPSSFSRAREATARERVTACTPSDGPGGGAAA

Regarding `COC(=O)[C@@H]1C[C@H](OC(=O)c2cc3ccccc3o2)C(=O)[C@H]2[C@@]1(C)CC[C@H]1C(=O)O[C@H](c3ccoc3)C[C@]21C`, the pKi on Mu-type opioid receptor [1] was 8.00; in assay [2], 6.24; in [3], 7.15. The Ratio Ki in the assay filed under Homo sapiens [4] is 0.14; in the assay filed under Homo sapiens [5], 8. For the same molecule, the pEC50 on Mu-type opioid receptor [6] was 5.77; in [8], 5.95. Moreover, the values for the maximum response (Emax) (on Mu-type opioid receptor [7]; in assay [9]) were 104% and 109%, respectively.

Consider `COC(=O)[C@@H]1C[C@H](OC(=O)c2ccc(Br)cc2)C(=O)[C@H]2[C@@]1(C)CC[C@H]1C(=O)O[C@H](c3ccoc3)C[C@]21C`, for which the Ratio Ki in the assay listed under Homo sapiens [4] worked out at 0.01; in the assay filed under Homo sapiens [5], 2. Moreover, the negative logarithm of the EC50 (pEC50) on Mu-type opioid receptor [6] was 5.31. On Mu-type opioid receptor [7], the Emax was found to be 108%. In addition, the Activity result at Mu-type opioid receptor [10] was “Dose-dependent effect”.

Consider `COC(=O)[C@@H]1C[C@H](OC(=O)c2ccc3ccccc3c2)C(=O)[C@H]2[C@@]1(C)CC[C@H]1C(=O)O[C@H](c3ccoc3)C[C@]21C`, for which the pKi on Mu-type opioid receptor [1] was 6.74; in [2], below 5.00; in [3], 5.26. Also, the Ratio Ki in the assay listed under Homo sapiens [4] was 0.03; in the assay filed under Homo sapiens [5], above 2.

In the case of `COC(=O)[C@@H]1C[C@H](SC(=O)c2ccccc2)C(=O)[C@H]2[C@@]1(C)CC[C@H]1C(=O)O[C@H](c3ccoc3)C[C@]21C`, the pKi was 6.54 on Mu-type opioid receptor [1], 5.71 in assay [2] and 5.85 in [3]. Also, the Ratio Ki in the assay listed under Homo sapiens [4] was found to be 0.21; in the assay listed under Homo sapiens [5], 1.4.

Turning to `COC(=O)[C@@H]1C[C@H](OC(=O)c2ccc([N+](=O)[O-])cc2)C(=O)[C@H]2[C@@]1(C)CC[C@H]1C(=O)O[C@H](c3ccoc3)C[C@]21C`, the pKi at Mu-type opioid receptor [1] is 6.59; in assay [2], below 5.00; in assay [3] it was 6.24. Moreover, the Ratio Ki in the assay listed under Homo sapiens [4] was found to be 13; in the assay listed under Homo sapiens [5], 0.45. Moreover, the pEC50 at Mu-type opioid receptor [6] is 5.86. Also, at Mu-type opioid receptor [7], the Emax was determined as 46%. At Mu-type opioid receptor [10], the Activity entry is “Dose-dependent effect”.

Take `COC(=O)[C@@H]1C[C@H](OC(=O)c2cccc(OC)c2)C(=O)[C@H]2[C@@]1(C)CC[C@H]1C(=O)O[C@H](c3ccoc3)C[C@]21C`: the pKi at Mu-type opioid receptor [1] is 7.52; in assay [2], 5.94; in assay [3], 6.26. Besides, the Ratio Ki is 0.05 in the assay listed under Homo sapiens [4] and 2 in the assay listed under Homo sapiens [5]. Moreover, the pEC50 on Mu-type opioid receptor [6] was 5.78; in assay [8] it was 5.44. The Emax on Mu-type opioid receptor [7] was determined as 72%; in [9] it was 97%.

Turning to `COC(=O)[C@@H]1C[C@H](OC(=O)c2ccccc2[N+](=O)[O-])C(=O)[C@H]2[C@@]1(C)CC[C@H]1C(=O)O[C@H](c3ccoc3)C[C@]21C`, the values for the pKi (on Mu-type opioid receptor [1]; in assay [2]; in assay [3]) were 5.12, below 5.00 and 6.05, respectively. Also, the Ratio Ki in the assay listed under Homo sapiens [4] is 8; in the assay filed under Homo sapiens [5], above 11.

On to `COC(=O)[C@@H]1C[C@H](OC(=O)C2CCCCC2)C(=O)[C@H]2[C@@]1(C)CC[C@H]1C(=O)O[C@H](c3ccoc3)C[C@]21C`, for which the pKi was 5.99 at Mu-type opioid receptor [1], below 5.00 in assay [2] and 5.70 in assay [3]. In addition, the Ratio Ki in the assay filed under Homo sapiens [4] is 0.5; in the assay filed under Homo sapiens [5], above 5.

Take `COC(=O)[C@@H]1C[C@H](OC(=O)c2ccccc2Br)C(=O)[C@H]2[C@@]1(C)CC[C@H]1C(=O)O[C@H](c3ccoc3)C[C@]21C`: the Ratio Ki was 1.2 in the assay listed under Homo sapiens [4] and above 100 in the assay listed under Homo sapiens [5].

For the molecule `COC(=O)[C@@H]1C[C@H](OC(=O)c2cccs2)C(=O)[C@H]2[C@@]1(C)CC[C@H]1C(=O)O[C@H](c3ccoc3)C[C@]21C`, the Ratio Ki worked out at 0.04 in the assay listed under Homo sapiens [4] and 5 in the assay filed under Homo sapiens [5]. The pEC50 at Mu-type opioid receptor [6] is 5.94. The Emax on Mu-type opioid receptor [7] was 95%.

`COC(=O)[C@@H]1C[C@H](O)C(=O)[C@H]2[C@@]1(C)CC[C@H]1C(=O)O[C@H](c3ccoc3)C[C@]21C` [SALVINORIN B]: the pKi (on Mu-type opioid receptor [1]; in assay [2]) was below 5.00 each time.

In the case of `COC(=O)[C@@H]1C[C@H](OC(=O)c2cccc(Br)c2)C(=O)[C@H]2[C@@]1(C)CC[C@H]1C(=O)O[C@H](c3ccoc3)C[C@]21C`, the Ratio Ki in the assay filed under Homo sapiens [4] is 1.6; in the assay listed under Homo sapiens [5], above 100.

As for `COC(=O)[C@@H]1C[C@H](NS(C)(=O)=O)C(=O)[C@H]2[C@@]1(C)CC[C@H]1C(=O)O[C@H](c3ccoc3)C[C@]21C`, the results for the pKi (on Mu-type opioid receptor [1]; in assay [2]; in assay [3]) were below 5.00, below 5.00 and 6.59, respectively. Also, the Ratio Ki in the assay listed under Homo sapiens [4] and in the assay listed under Homo sapiens [5] was above 38 in each case.

As for `COC(=O)[C@@H]1C[C@H](OC(=O)c2ccc(OC)cc2)C(=O)[C@H]2[C@@]1(C)CC[C@H]1C(=O)O[C@H](c3ccoc3)C[C@]21C`, the pKi on Mu-type opioid receptor [1] was 7.15; in [2], 5.73; in [3] it was 6.27. Also, the values for the Ratio Ki in the assay listed under Homo sapiens [4] and in the assay filed under Homo sapiens [5] were 0.12 and 3, respectively. Also, the pEC50 on Mu-type opioid receptor [6] was 6.08; in [8], 5.58. Moreover, the maximal effect (Emax) at Mu-type opioid receptor [7] is 94%; in [9] it was 106%. For the same molecule, the Activity entry at Mu-type opioid receptor [10] was “Dose-dependent effect”.

For the molecule `COC(=O)[C@@H]1C[C@H](OC(=O)c2ccccc2OC)C(=O)[C@H]2[C@@]1(C)CC[C@H]1C(=O)O[C@H](c3ccoc3)C[C@]21C`, the pKi was 5.79 on Mu-type opioid receptor [1], below 5.00 in assay [2] and 6.64 in assay [3]. Moreover, the Ratio Ki was 7 in the assay listed under Homo sapiens [4] and above 43 in the assay filed under Homo sapiens [5].

For `COC(=O)[C@@H]1C[C@H](OC(=O)c2ccsc2)C(=O)[C@H]2[C@@]1(C)CC[C@H]1C(=O)O[C@H](c3ccoc3)C[C@]21C`, the pKi on Mu-type opioid receptor [1] was 8.00; in assay [2], 6.16; in assay [3], 7.10. The Ratio Ki turned out to be 0.16 in the assay filed under Homo sapiens [4] and 9 in the assay listed under Homo sapiens [5]. In addition, the pEC50 at Mu-type opioid receptor [6] was 6.16; in [8], 6.08. In addition, the Emax turned out to be 108% at Mu-type opioid receptor [7] and 95% in assay [9].

With `COC(=O)[C@@H]1C[C@H](NC(=O)c2ccccc2)C(=O)[C@H]2[C@@]1(C)CC[C@H]1C(=O)O[C@H](c3ccoc3)C[C@]21C`, the figures for the pKi (on Mu-type opioid receptor [1]; in assay [2]; in [3]) were 8.51, 6.09 and 5.13, respectively. For the same molecule, the Ratio Ki in the assay listed under Homo sapiens [4] came to 0.0004; in the assay listed under Homo sapiens [5] it was 0.11. On Mu-type opioid receptor [6], the pEC50 is 6.44. At Mu-type opioid receptor [7], the Emax was determined as 134%. In addition, on Mu-type opioid receptor [11], the outcome was Active. The Activity entry on Mu-type opioid receptor [10] is “Dose-dependent effect”.

Turning to `COC(=O)[C@@H]1C[C@H](NC(C)=O)C(=O)[C@H]2[C@@]1(C)CC[C@H]1C(=O)O[C@H](c3ccoc3)C[C@]21C`, the figures for the pKi (on Mu-type opioid receptor [1]; in [2]; in assay [3]) were 5.38, below 5.00 and 7.52, respectively. The Ratio Ki in the assay listed under Homo sapiens [4] is 13; in the assay filed under Homo sapiens [5], above 330. Further, the pEC50 in [8] was 6.92. Further, in assay [9], the Emax was 108%.

Consider `COC(=O)[C@@H]1C[C@H](NS(=O)(=O)c2ccccc2)C(=O)[C@H]2[C@@]1(C)CC[C@H]1C(=O)O[C@H](c3ccoc3)C[C@]21C`, for which the pKi is below 5.00 at Mu-type opioid receptor [1], below 5.00 in [2] and 5.85 in assay [3]. Besides, the Ratio Ki in the assay listed under Homo sapiens [4] and in the assay listed under Homo sapiens [5] was above 7 throughout.

Turning to `COC(=O)[C@@H]1C[C@H](OC(=O)c2ccccc2)C(=O)[C@H]2[C@@]1(C)CC[C@H]1C(=O)O[C@H](c3ccoc3)C[C@]21C`, the Ratio Ki is 0.13 in the assay listed under Homo sapiens [4] and 12 in the assay listed under Homo sapiens [5].

With `COC(=O)[C@@H]1C[C@H](OC(=O)c2cccc3ccccc23)C(=O)[C@H]2[C@@]1(C)CC[C@H]1C(=O)O[C@H](c3ccoc3)C[C@]21C`, the pKi is below 5.00 at Mu-type opioid receptor [1], below 5.00 in assay [2] and 6.39 in [3]. For the same molecule, the Ratio Ki in the assay listed under Homo sapiens [4] and in the assay filed under Homo sapiens [5] was above 24 throughout.

Regarding `COC(=O)[C@@H]1C[C@H](OC(=O)c2cccc([N+](=O)[O-])c2)C(=O)[C@H]2[C@@]1(C)CC[C@H]1C(=O)O[C@H](c3ccoc3)C[C@]21C`, the results for the negative-log Ki (pKi) (at Mu-type opioid receptor [1]; in assay [2]; in [3]) were below 5.00, below 5.00 and 6.10, respectively. For the same molecule, the Ratio Ki in the assay filed under Homo sapiens [4] and in the assay filed under Homo sapiens [5] was above 12 in each case.

Source of the values: ChEMBL document CHEMBL1144846, “Herkinorin analogues with differential beta-arrestin-2 interactions” (J Med Chem, 2008).
